2 compounds from ChEMBL document CHEMBL5365542, “Difluoromethyl-1,3,4-oxadiazoles Are Selective, Mechanism-Based, and Essentially Irreversible Inhibitors of Histone Deacetylase 6” (J Med Chem, 2023) can be followed below.

Assay [1] concerns T1, Histone deacetylase 6 (Danio rerio), F8W4B7 [H573A].
T1 sequence (whole entry): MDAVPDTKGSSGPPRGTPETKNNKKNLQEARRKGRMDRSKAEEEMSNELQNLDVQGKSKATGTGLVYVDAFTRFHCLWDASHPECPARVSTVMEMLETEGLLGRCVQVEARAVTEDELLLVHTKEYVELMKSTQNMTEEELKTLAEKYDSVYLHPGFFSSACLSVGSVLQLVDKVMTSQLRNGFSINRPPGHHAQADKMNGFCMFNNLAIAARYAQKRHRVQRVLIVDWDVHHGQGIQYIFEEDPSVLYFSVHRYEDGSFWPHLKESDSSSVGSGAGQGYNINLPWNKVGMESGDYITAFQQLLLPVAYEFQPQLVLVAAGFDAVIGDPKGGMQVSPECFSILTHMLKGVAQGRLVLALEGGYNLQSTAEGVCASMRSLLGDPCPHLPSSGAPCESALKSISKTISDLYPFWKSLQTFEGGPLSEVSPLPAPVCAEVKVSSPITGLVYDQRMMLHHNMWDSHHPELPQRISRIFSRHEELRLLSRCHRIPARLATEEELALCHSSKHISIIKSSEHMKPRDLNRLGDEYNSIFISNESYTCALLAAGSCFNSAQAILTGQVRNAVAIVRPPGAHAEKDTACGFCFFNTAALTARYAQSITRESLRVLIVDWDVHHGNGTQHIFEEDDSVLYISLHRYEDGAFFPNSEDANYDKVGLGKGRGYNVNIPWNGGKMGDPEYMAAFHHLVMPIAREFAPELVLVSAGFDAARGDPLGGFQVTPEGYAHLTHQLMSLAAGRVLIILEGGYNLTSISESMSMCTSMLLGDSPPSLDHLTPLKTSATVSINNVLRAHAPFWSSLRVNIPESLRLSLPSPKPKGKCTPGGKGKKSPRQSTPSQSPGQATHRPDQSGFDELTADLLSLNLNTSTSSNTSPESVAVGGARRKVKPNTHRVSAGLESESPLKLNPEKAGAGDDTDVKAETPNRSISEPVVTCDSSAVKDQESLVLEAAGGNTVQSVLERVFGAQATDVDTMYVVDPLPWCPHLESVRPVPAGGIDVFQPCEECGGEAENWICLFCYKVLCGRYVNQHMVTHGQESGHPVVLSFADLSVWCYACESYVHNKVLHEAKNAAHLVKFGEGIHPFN
In words: Irreversible inhibition of Danio rerio HDAC6 H573A mutant catalytic domain 2 assessed as enzyme catalysed ring opening by measuring reduction in 2-(benzylamino)-N'-(2,2,2-trifluoroacetyl)pyrimidine-5-carbohydrazide formation at 100 uM incubated overnight by LC-MS analysis. The gist of the method: (§1)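 Zebrafish HDAC6 CD2 mutants were made by site-directed mutagenesis and expressed in BL21(DE3). Enzyme at 50 μM was incubated overnight with 100 μM inhibitor in 50 mM HEPES pH 7.5, 100 mM KCl, 1 mM TCEP, 5% glycerol; an enzyme-free control was included. Protein was methanol-precipitated and filtered, and products were analysed by C18 UPLC-MS with a 2-min gradient.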

The target in assay [2] is Histone deacetylase 4 (Homo sapiens) (UniProt P56524). In words: Inhibition of N-terminal GST-tagged/C-terminal His-tagged human HDAC4 (627 to 1084 residues) expressed in Sf9 insect cells using Boc-Lys(Tfa)-AMC as fluorogenic substrate at 10 uM preincubated for 60 mins followed by substrate addition and measured after 90 mins by microplate reader analysis relative to control. The conditions noted are these: time 150.0 min. In short, it runs like this:
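Recombinant human HDAC4 was preincubated with inhibitor for 60 min at 25 °C in Tris-HCl pH 8.0/BSA buffer. Boc-Lys(Tfa)-AMC (42.86 μM solution) was then added for 90 min at 37 °C, followed by trypsin for 30 min at 37 °C. Fluorescence was read at ex 355/em 460. Tested at least twice in duplicate.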

In assay [3] the target is T2, Protein deacetylase HDAC6 (Homo sapiens, UniProt Q9UBN7).
T2 sequence (Q9UBN7 whole entry): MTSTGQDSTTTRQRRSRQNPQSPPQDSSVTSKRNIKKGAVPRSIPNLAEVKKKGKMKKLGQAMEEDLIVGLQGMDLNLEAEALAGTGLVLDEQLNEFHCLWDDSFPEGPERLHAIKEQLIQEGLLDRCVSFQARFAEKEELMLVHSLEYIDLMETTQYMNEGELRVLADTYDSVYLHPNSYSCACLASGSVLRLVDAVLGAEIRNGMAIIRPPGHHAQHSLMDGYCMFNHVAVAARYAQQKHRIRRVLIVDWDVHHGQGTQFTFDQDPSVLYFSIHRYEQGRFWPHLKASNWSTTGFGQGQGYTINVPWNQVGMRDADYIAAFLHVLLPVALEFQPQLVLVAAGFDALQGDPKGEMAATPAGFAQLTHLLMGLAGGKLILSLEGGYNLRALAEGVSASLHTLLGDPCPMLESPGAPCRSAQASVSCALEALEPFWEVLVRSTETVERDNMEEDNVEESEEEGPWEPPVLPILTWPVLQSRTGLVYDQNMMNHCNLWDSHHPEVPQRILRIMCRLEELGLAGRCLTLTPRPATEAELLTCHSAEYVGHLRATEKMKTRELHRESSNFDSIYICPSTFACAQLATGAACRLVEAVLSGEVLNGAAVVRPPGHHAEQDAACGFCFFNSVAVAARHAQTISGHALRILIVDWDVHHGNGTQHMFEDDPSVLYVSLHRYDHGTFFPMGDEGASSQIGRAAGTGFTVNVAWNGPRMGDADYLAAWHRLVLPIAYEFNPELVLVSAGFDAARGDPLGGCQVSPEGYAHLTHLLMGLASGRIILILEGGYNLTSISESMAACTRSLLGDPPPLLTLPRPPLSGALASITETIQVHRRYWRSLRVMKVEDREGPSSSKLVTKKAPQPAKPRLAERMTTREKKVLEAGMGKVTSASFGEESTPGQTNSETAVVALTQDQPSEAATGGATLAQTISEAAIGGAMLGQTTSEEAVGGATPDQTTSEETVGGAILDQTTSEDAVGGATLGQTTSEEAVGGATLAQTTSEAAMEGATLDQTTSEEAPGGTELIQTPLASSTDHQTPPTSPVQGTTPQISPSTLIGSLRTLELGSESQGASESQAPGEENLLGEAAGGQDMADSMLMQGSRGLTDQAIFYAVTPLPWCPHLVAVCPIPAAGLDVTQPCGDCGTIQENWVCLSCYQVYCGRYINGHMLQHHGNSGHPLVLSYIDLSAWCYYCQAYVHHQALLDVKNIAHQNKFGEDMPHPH
In words: Inhibition of N-terminal GST tagged human recombinant HDAC6 (1 to 1215 residues) expressed in Sf9 insect cells using Z-Lys(Ac)-AMC as fluorogenic substrate preincubated for 5 mins followed by substrate addition and measured after 90 mins by microplate reader analysis.

Assay [4] concerns T1, Histone deacetylase 6 (Danio rerio), F8W4B7 [H573A]. The assay can be described thus: Irreversible inhibition of Danio rerio HDAC6 H573A mutant catalytic domain 2 assessed as enzyme catalysed ring opening by measuring reduction in 2-(Benzylamino)-N'-(2,2-difluoroacetyl)pyrimidine-5-carbohydrazide formation at 100 uM incubated overnight by LC-MS analysis. The gist of the method: as §1

Molecules are shown by their SMILES. Active and inactive are the calls of the source. The rule behind the calls is not given here.

Histone deacetylase 4 (Homo sapiens), sequence (P56524 whole entry, the tested form may be a part): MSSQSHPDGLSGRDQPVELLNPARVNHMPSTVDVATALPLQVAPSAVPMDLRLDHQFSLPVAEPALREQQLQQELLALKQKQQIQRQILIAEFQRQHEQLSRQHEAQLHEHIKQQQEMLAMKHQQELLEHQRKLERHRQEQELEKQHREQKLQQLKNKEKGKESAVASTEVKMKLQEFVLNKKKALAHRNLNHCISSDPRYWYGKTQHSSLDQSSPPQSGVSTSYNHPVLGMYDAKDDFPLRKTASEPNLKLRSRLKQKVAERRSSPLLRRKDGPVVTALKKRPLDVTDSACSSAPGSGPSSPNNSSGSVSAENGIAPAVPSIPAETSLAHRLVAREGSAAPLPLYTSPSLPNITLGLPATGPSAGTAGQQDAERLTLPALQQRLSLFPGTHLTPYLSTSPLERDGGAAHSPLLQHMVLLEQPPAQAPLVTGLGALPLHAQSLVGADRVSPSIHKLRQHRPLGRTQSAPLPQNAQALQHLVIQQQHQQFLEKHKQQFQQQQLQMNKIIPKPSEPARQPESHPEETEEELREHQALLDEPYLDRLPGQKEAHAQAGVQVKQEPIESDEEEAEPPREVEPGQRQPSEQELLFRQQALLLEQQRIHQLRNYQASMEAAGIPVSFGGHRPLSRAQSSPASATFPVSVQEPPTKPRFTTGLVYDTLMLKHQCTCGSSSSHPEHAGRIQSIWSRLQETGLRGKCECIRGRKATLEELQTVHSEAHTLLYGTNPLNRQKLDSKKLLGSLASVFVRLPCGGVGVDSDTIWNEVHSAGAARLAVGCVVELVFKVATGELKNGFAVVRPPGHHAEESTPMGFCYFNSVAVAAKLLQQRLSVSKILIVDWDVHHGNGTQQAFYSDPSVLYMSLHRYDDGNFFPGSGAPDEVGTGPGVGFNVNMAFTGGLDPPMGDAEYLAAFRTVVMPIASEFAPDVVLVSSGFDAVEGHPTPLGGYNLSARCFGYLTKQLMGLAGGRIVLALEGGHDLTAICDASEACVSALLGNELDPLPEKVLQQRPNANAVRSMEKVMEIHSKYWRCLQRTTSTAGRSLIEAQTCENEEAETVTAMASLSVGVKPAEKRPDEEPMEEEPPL

On to `FC(F)(F)c1nnc(-c2cnc(NCc3ccccc3)nc2)o1`, for which the inhibition entry in assay [1] and in assay [4] was “Active” in each case. Besides, in assay [2], the inhibition was < 15%. In addition, the IC50 in assay [3] worked out at 840 nM.
`FC(F)c1nnc(-c2cnc(NCc3ccccc3)nc2)o1`: the inhibition entry in assay [1] and in assay [4] was “Active” throughout. Moreover, in assay [2], the inhibition is < 15%. The IC50 in assay [3] came out at 347 nM.
